Assay outcomes deposited in PubChem by several laboratories.
ANO1 activ: activates or potentiates the mouse TMEM16A chloride channel; hit rate 0.3% among 340,000; Q8BHY3; HEK293 TMEM16A/YFP-H148Q/I152L, iodide quench fluorescence; active compounds read low; B-score at 10 µM;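 active means fluorescence-ratio B-score plate-corrected deviation score at least 3 library SD below zero, with starting fluorescence score within 5 deviations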;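 further: channel opened by trigger with iodide after compound preincubation; score built on the fluorescence ratio of max minus min over baseline; more negative score means more quench and so TMEM16A activation or potentiation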
Beta cell apopt: beta cell apoptosis inhibition; INS-1E cytokine-induced death, ATP luminescence, 48 h; percent of positive-control rescue, neutral wells zero; AID 435005; protection from apoptosis, % (test concentration not listed); hit rate 0.8% among 300,000;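 active means Every replicate reaches about 75%, or at least half do and their mean reaches it too, limit read from the data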;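 further: 0% = cytokine-treated negative control wells and 100% = positive control rescue; higher means more ATP so stronger rescue from cytokine killing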
ANO1 block: mouse TMEM16A channel inhibition, primary screen. Q8BHY3. HEK293 TMEM16A/YFP iodide influx fluorescence, ionomycin. normalized B-score (activity score, 25-100; higher = stronger inhibition) at 10 µM. hit rate 1.2% among 310,000. AID 588511;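 active means ratio plate-corrected score three or more library SD toward inhibition, starting fluorescence score within five deviations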;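 further: score derived from kinetic fluorescence span divided by baseline fluorescence per well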
MC4R antag cAMP: human MC4R antagonism in cAMP assay; P32245; MC4R-expressing cells, MTII-stimulated cAMP, LANCE TR-FRET; inhibition, % at 6.5 µM; hit rate 0.48% among 360,000;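 active means inhibition above its plate's cutoff, the mean of tested wells on that plate plus 3 SD, cut at about 29% in these data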;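 further: 0% = Melanotan II alone and 100% = Melanotan II plus saturating MCL0020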
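material = U2OS cells stably expressing human melanocortin 4 receptor (MC4R) | also added = Melanotan II challenge | dosing = single nominal compound dose of 6.5 µM | detection = TR-FRET with Eu-cAMP and labeled anti-cAMP, 671 nm | replication = singlicate | timing = compound 30 min, challenge 1 h, detection 1 h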
MC4R ag barr: human MC4R agonism via beta-arrestin; P32245; U2OS MC4R beta-arrestin complementation, luminescence; percent of melanotan II response, DMSO zero; activation, % at 8.9 µM; hit rate 0.98% among 360,000; AID 540308;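 active means activation above a per-plate cutoff, the mean activation of sample wells on that plate plus 3 SD, cut at about 8% in these data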
CSC inhib: blocks cancer stem cells; cancer stem cell-like cells viability, luminescence; inhibition, % at 7.5 µM; hit rate 1.1% among 300,000; in the data active means inhibition above about 75%; tested in HMLE shEcad cells
MC4R barr conf: human MC4R beta-arrestin agonism confirmation; shares compounds with MC4R ag barr; U2OS MC4R beta-arrestin recruitment, luminescence; scaled DMSO 0%, Melanotan II 100%; activation, % at 8.9 µM; hit rate 31% among 2,400; AID 602192;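 active means mean activation across replicates above the hit cutoff set in the earlier primary screen, cut at about 8% in these data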
MOR-DOR barr ag: counter-screen for MC4R agonists: agonists of mu-delta opioid heterodimer; shares compounds with MC4R ag barr; U2OS PathHunter beta-arrestin, beta-gal luminescence; percent of deltorphin B response, DMSO zero; activation, % at 9.2 µM; hit rate 5.8% among 2,400; AID 602194;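 active means mean activation across replicates exceeds the hit threshold derived in the earlier primary screen, cut at about 18% in these data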;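 further: 100% = deltorphin B at 0.9 µM final and 0% = DMSO alone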
Target sequence (P35372 whole entry, looked up): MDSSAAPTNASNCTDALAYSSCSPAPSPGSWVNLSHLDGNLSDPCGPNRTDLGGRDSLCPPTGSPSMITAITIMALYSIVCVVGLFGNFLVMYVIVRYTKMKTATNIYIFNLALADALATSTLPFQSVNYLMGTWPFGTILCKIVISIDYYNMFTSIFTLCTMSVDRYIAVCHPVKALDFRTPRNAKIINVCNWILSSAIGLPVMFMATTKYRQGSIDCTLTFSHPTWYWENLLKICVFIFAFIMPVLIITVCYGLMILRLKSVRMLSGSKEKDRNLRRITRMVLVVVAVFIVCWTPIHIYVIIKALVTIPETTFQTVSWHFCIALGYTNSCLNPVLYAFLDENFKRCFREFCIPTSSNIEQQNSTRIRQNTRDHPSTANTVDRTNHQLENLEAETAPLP
Target sequence (P41143 whole entry, looked up): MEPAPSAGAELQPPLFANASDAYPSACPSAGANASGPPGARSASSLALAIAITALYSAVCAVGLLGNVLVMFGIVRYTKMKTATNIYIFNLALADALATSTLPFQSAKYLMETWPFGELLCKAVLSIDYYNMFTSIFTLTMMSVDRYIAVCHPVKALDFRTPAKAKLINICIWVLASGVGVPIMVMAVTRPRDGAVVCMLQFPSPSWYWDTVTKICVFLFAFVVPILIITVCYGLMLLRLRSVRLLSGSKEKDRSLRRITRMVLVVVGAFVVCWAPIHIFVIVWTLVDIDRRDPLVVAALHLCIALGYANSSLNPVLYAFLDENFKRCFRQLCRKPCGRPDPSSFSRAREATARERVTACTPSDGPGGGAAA
The depositor's hits bear a star; i = inactive; · = no result given. The list is not random: actives were taken first. Their share in the collection is about 3.8%.

SMILES	ANO1 activ	Beta cell apopt	ANO1 block	MC4R antag cAMP	MC4R ag barr	CSC inhib	MC4R barr conf	MOR-DOR barr ag
COc1ccc(C2=NOC(C(=O)NC(C)C)C2)cc1 (centres undefined)	i	-2	i	0	1	-3	·	·
CC(=O)c1nn(-c2cccc(Br)c2)cc1C(=O)c1ccc(C)cc1	i	1	i	1	35*	0	6	6
CC1Sc2ccc(C(=O)OCc3ccccc3Cl)cc2NC1=O (centres undefined)	i	9	i	12	35*	-12	3	6
CC1CCN(S(=O)(=O)c2ccc(NC(=O)Cn3nnc(-c4ccccc4F)n3)cc2)CC1	i	4	i	-6	12*	11	15*	7
S=C(Nc1ccccc1)Nc1ccc(Br)cn1	i	1	i	0	11*	-12	3	6
COc1ccc(C(NC(=O)C2CCN(CCOc3ccc(Cl)cc3Cl)CC2)c2cccs2)cc1 (centres undefined)	·	·	·	5	111*	·	32*	11
CCC(=O)NC(c1ccco1)c1cc(Cl)c2ccccc2c1O (centres undefined)	i	-5	·	18	0	2	·	·
c1ccc(OCCCn2nnc(-c3ccc(N4CCOCC4)cc3)n2)cc1	i	4	i	-2	17*	9	3	12
CC(C)c1ccc(NC(=O)Cn2ncn3c(cc4ccccc43)c2=O)cc1	i	1	i	4	12*	-6	2	8
Cc1ccnn1-c1ccc(C(=O)OCC(=O)Nc2ccc(F)cc2)cc1	i	·	·	15	-1	·	·	·
CN(C)c1ccc(/C=C(\C#N)C(=O)c2ccccc2)cc1	i	-3	i	11	19*	1	-1	2
O=C(NCc1cccc(Cl)c1)c1ccc(S(=O)(=O)N2CCCCC2)cc1	·	·	·	13	-1	·	·	·
COc1cc(C(=O)OCC(=O)NCc2ccc(F)cc2)cc(NC(=O)c2cccs2)c1OC	i	9	i	-2	9.7*	24	2	4
COc1ccc(-c2cc(C(F)(F)F)nc(SCC(=O)NCc3cccs3)n2)cc1	i	4	i	3	16*	·	-2	2
CCOC(=O)N1CCN(Cc2nc3cc(NC(=O)c4ccco4)ccc3n2CC)CC1	i	3	i	-3	-2	2	·	·
Cc1cccc(Nc2c(O)nc[nH]c2=O)c1	i	·	·	-2	-1	·	·	·
COC(=O)c1ccc(C(=O)Nc2nc3cc(N)c(C)cc3s2)cc1	i	-3	i	-1	11*	-4	0	2
COC(=O)/C(C#N)=C1/C=Cc2ccccc2N1	i	6	i	20	1	·	·	·
O=C(O)c1cccc(S(=O)(=O)Nc2ccc(N3CCCCC3)cc2)c1	i	3	·	9	0	1	·	·
O=S(=O)(NCc1ccc(F)cc1)c1ccc(-n2cnnn2)cc1	i	·	i	6	2	·	·	·
CC(C)N(C(=O)N1CCN(c2ccnc3cc(Cl)ccc23)CC1)C(C)C	·	·	·	8	-2	·	·	·
CC(=O)Nc1cc(-c2ccccc2N(C)C)cn2c(-c3cccc(C(F)(F)F)c3)cnc12	·	·	·	-1	15*	·	11*	3
Cc1cc(C)c(S(=O)(=O)Nc2ccccc2)c(C)c1	i	·	·	0	-2	·	·	·
CCCCOc1ccc(C(C)NC(=O)CCS(=O)(=O)Cc2ccccc2Cl)cc1 (centres undefined)	i	0	i	6	11*	-19	3	4
